Data on 38 sequences can be found in the array DNA melting data of Ke et al. (doi:10.1101/2024.01.08.574731).

Data set [1] can be described thus: folding enthalpy; higher = less favourable; fluorescence melt of hairpins on a sequencing array, two-state fit. The note with it: sodium 0.088 M. The method in brief: (§1)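 Hairpins were imaged by Cy3 fluorescence on a sequenced MiSeq flow cell with annealed Cy3 and quencher oligos, in 50 mM Na-HEPES pH 8.0, 25 mM NaCl, in 2.5 °C steps up to 60 °C. Bootstrapped two-state fits of normalised signals gave melting temperature and folding enthalpy. Four replicates were combined by inverse variance, and fitted temperatures were raised by 9.35 °C to match UV melts.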

A short description of data set [2]: melting temperature; fluorescence melt of hairpins on a sequencing array, two-state fit, raised by 9.35 °C to match UV melts. Conditions: sodium 0.088 M. The essentials: as §1

On to GATCGACCTTTCGATC ((((((....)))))), for which, in data set [1], the folding enthalpy is -42.9 kcal/mol. Besides, in data set [2], the Tm is 50.6 °C.

With GATCGACGAAAGTCCATC (((.(((....))).))), the folding enthalpy in data set [1] is -15.5 kcal/mol. Also, the Tm in data set [2] is 30 °C.

Turning to GATCGACGAAAGTCTATC (((.(((....))).))), in data set [1], the folding enthalpy is -26.8 kcal/mol. Moreover, the Tm in data set [2] is 37.1 °C.

With GATCGACGAATCGATC ((((((....)))))), the folding enthalpy in data set [1] is -33.7 kcal/mol. Further, in data set [2], the Tm was 49 °C.

As to GATCGACGATTCGATC ((((((....)))))), in data set [1], the folding enthalpy is -37.1 kcal/mol. For the same sequence, the Tm in data set [2] was 49.4 °C.

Consider GATCGACGCATCGATC ((((((....)))))), for which the folding enthalpy in data set [1] was -32.6 kcal/mol. Besides, in data set [2], the Tm was determined as 52.6 °C.

Regarding GATCGACGCCTCGATC ((((((....)))))), the folding enthalpy in data set [1] is -43.6 kcal/mol. For the same sequence, the Tm in data set [2] stood at 51.6 °C.

For the sequence GATCGACGTTCGATC ((((((...)))))), the folding enthalpy in data set [1] was -40.8 kcal/mol. For the same sequence, in data set [2], the Tm worked out at 50 °C.

Take GATCGACTCTCGATC ((((((...)))))): in data set [1], the folding enthalpy was -40.6 kcal/mol. Further, the Tm in data set [2] is 50.9 °C.

Take GATCGACTGATCGATC ((((((....)))))): in data set [1], the folding enthalpy is -30.5 kcal/mol. Further, the Tm in data set [2] turned out to be 50.9 °C.

Consider GATCGACTTTTCGATC ((((((....)))))), for which, in data set [1], the folding enthalpy is -35.1 kcal/mol. The Tm in data set [2] worked out at 51.6 °C.

As for GATCGAGAATCGATC ((((((...)))))), in data set [1], the folding enthalpy was -39.8 kcal/mol. For the same sequence, in data set [2], the Tm was 59.5 °C.

In the case of GATCGAGACTCGATC ((((((...)))))), the folding enthalpy in data set [1] was -37.1 kcal/mol. The Tm in data set [2] is 52.9 °C.

Regarding GATCGAGCATTCGATC ((((((....)))))), in data set [1], the folding enthalpy was -42.6 kcal/mol. The Tm in data set [2] turned out to be 58.2 °C.

On to GATCGAGCCGTCGATC ((((((....)))))), for which the folding enthalpy in data set [1] was -34.8 kcal/mol. In addition, the Tm in data set [2] came out at 54.4 °C.

In the case of GATCGAGCTCTCGATC ((((((....)))))), in data set [1], the folding enthalpy was -39.1 kcal/mol. Besides, the Tm in data set [2] stood at 55.2 °C.

GATCGAGGAAACTTGATC ((((.((....)).)))): in data set [1], the folding enthalpy was -28.7 kcal/mol. Further, the Tm in data set [2] was found to be 44.3 °C.

Regarding GATCGAGGGATCGATC ((((((....)))))), in data set [1], the folding enthalpy was -34.2 kcal/mol. Besides, the Tm in data set [2] amounted to 53.4 °C.

For GATCGAGGGCTCGATC ((((((....)))))), in data set [1], the folding enthalpy is -46.3 kcal/mol. For the same sequence, the Tm in data set [2] is 53.5 °C.

GATCGAGGGTTCGATC ((((((....)))))): in data set [1], the folding enthalpy is -36.9 kcal/mol. In addition, the Tm in data set [2] was found to be 50.9 °C.

Take GATCGAGGTTTCGATC ((((((....)))))): the folding enthalpy in data set [1] is -44.7 kcal/mol. Also, in data set [2], the Tm stood at 53.2 °C.

As for GATCGAGTGATCGATC ((((((....)))))), the folding enthalpy in data set [1] was -40.1 kcal/mol. The Tm in data set [2] was 55.3 °C.

Consider GATCGAGTTATCGATC ((((((....)))))), for which the folding enthalpy in data set [1] was -41.7 kcal/mol. In data set [2], the Tm is 58.6 °C.

As to GATCGATAATTCGATC ((((((....)))))), the folding enthalpy in data set [1] is -39.6 kcal/mol. The Tm in data set [2] worked out at 51.2 °C.

For the sequence GATCGATACATCGATC ((((((....)))))), the folding enthalpy in data set [1] is -46.2 kcal/mol. Also, the Tm in data set [2] worked out at 55.9 °C.

With GATCGATACCTCGATC ((((((....)))))), the folding enthalpy in data set [1] was -35.1 kcal/mol. The Tm in data set [2] turned out to be 53.1 °C.

On to GATCGATACGTCGATC ((((((....)))))), for which, in data set [1], the folding enthalpy is -38.6 kcal/mol. The Tm in data set [2] turned out to be 54.5 °C.

Consider GATCGATACTTCGATC ((((((....)))))), for which the folding enthalpy in data set [1] is -57.9 kcal/mol. Further, in data set [2], the Tm turned out to be 53 °C.

In the case of GATCGATCCATCGATC ((((((....)))))), in data set [1], the folding enthalpy was -49.1 kcal/mol. The Tm in data set [2] amounted to 56.7 °C.

Take GATCGATCGCTCGATC ((((((....)))))): in data set [1], the folding enthalpy is -37.3 kcal/mol. In data set [2], the Tm is 52.4 °C.

GATCGATGAGTCGATC ((((((....)))))): the folding enthalpy in data set [1] was -41.6 kcal/mol. Also, the Tm in data set [2] worked out at 55.5 °C.

GATCGATGCTCGATC ((((((...)))))): the folding enthalpy in data set [1] was -37 kcal/mol. For the same sequence, the Tm in data set [2] stood at 51.8 °C.

With GATCGATGCTTCGATC ((((((....)))))), the folding enthalpy in data set [1] was -41.9 kcal/mol. For the same sequence, the Tm in data set [2] is 54.9 °C.

With GATCGATTAATCGATC ((((((....)))))), the folding enthalpy in data set [1] was -43.9 kcal/mol. The Tm in data set [2] is 55.9 °C.

Turning to GATCGATTAGTCGATC ((((((....)))))), the folding enthalpy in data set [1] is -54.5 kcal/mol. The Tm in data set [2] turned out to be 53.2 °C.

For the sequence GATCGATTCCTCGATC ((((((....)))))), in data set [1], the folding enthalpy was -41.2 kcal/mol. In addition, the Tm in data set [2] was found to be 52.3 °C.

For GATCGATTCTTCGATC ((((((....)))))), the folding enthalpy in data set [1] was -36.8 kcal/mol. The Tm in data set [2] worked out at 56.9 °C.

Take GATCGATTTCTCGATC ((((((....)))))): in data set [1], the folding enthalpy was -36.4 kcal/mol. Also, the Tm in data set [2] turned out to be 52.5 °C.
